LMPTP block = LMPTP (human) inhibition; AID 651560; P24666; inhibition, % at 20 µM; hit rate 0.22% among 360,000; recombinant LMPTP-A, OMFP fluorogenic substrate, fluorescence intensity;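 active means compounds that cut the enzyme signal by at least half of the control window in the single-dose screen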;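 further: plate controls were DMSO wells with enzyme plus substrate for no effect and substrate without enzyme for full effect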
Target sequence (P24666 whole entry, looked up): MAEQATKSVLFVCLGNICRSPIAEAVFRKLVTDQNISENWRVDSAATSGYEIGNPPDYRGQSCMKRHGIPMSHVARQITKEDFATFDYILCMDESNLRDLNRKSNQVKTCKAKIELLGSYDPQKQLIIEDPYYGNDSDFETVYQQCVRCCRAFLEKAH
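Buffer or medium: Bis-Tris pH 6.0, DTT, detergent; Assay system: LMPTP-A enzyme; Quantity: 0.625 nM enzyme; Detection: endpoint fluorescence intensity; Times: 50 min dark incubation at room temperature; Controls: substrate-only low control, DMSO enzyme-plus-substrate high control; Doses: single 20 µM dose; Read-out: percent inhibition versus substrate-only and uninhibited controls; Reagent: 400 µM OMFP.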
NadD block = inhibitors of Staphylococcus aureus NadD; purified NadD enzyme, colorimetric absorbance read-out; hit rate 0.78% among 360,000; inhibition, % at 20 µM; in the data active means inhibition above about 26%
SUMO1 PPI mod = modulators of human SUMO1-mediated protein-protein interactions; P63165; SUMO1 binding to a labelled peptide, TR-FRET, 1 h; inhibition, % at 20 µM; hit rate 0.33% among 360,000; AID 602429; in the data active means inhibition above about 37%
Target sequence (P63165 whole entry, looked up): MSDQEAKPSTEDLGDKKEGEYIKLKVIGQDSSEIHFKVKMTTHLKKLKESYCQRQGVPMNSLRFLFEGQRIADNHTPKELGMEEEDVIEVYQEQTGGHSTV
STEP inh = STEP (human) phosphatase inhibition | recombinant STEP, OMFP fluorogenic substrate, fluorescence | AID 588621 | hit rate 0.25% among 360,000 | inhibition, % at 20 µM;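 active means inhibition at 20 µM, scaled per plate between control wells, above about 37%, limit read from the data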;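 further: 0% = DMSO with enzyme and substrate and 100% = substrate only without enzyme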
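Assay system: isolated STEP enzyme / Timing: 20 min at room temperature, dark / Doses: 20 µM, 1% DMSO / Technique: fluorescence intensity, excitation 480 nm, emission 540 nm / Reagent: fluorogenic phosphatase substrate OMFP at 25 µM final / Measure: percent inhibition scaled to no-enzyme and uninhibited-enzyme controls, plate-pattern corrected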
Scp-1 inhibitor = inhibitors of human Scp-1 phosphatase | hit rate 0.88% among 340,000 | inhibition, % at 20 µM | Recombinant Scp1, phosphopeptide, malachite green phosphate absorbance | AID 493091;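 active means inhibition above about 50% at 20 µM, limit read from the data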;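 further: plate controls were DMSO wells with enzyme for no effect and wells lacking enzyme for full effect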
Target sequence (Q9GZU7 76-261 limits assumed): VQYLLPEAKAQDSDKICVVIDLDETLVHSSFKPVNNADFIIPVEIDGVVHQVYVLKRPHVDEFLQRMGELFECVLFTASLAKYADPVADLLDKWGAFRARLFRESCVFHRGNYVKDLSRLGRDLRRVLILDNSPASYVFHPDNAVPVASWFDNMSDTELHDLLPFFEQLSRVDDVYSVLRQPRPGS
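Incubation: 45 min enzyme reaction at room temperature / System: truncated SCP-1 phosphatase (76-261aa) / Reagent: Phospho 17-mer peptide substrate / Buffer or medium: Acidic Tris acetate buffer with magnesium and detergent / Signal: absorbance at 630 nm / Doses: one concentration, 20 µM, with 1.0% DMSO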
DNMT1 inh = blocks human DNA methyltransferase DNMT1; P26358; DNMT1 molecular beacon, Hinp1I cleavage, fluorescence; inhibition (reported as % activation of signal), % at 10 µM; hit rate 0.83% among 360,000; AID 588458; in the data active means inhibition above about 50%
Scp1 confirm = confirmation of human Scp-1 phosphatase inhibitors. shares compounds with Scp-1 inhibitor. recombinant SCP-1 catalytic domain, phosphate release, malachite green absorbance. inhibition, % at 20 µM. hit rate 61% among 2,500;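 further: plate controls were DMSO with enzyme for no effect and buffer wells lacking enzyme for full effect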
Scp-1 MG ctr = colorimetric interference in Scp-1 counter-screen | 2,500 tested, under 10 active | shares compounds with Scp-1 inhibitor | apparent inhibition (interference), % at 20 µM | AID 540313 | Colorimetric interference counterscreen, malachite green absorbance 630 nm;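 further: compounds added after enzyme reaction finished so only phosphate colour detection is probed; plate controls were DMSO wells with completed Scp-1 reaction for no effect and substrate wells lacking enzyme for full effect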
Scp1 DSF = binds human Scp-1, shifting its melting temperature. thermal shift relative to vanadate control, % at 40 µM. Recombinant SCP1, Sypro Orange thermal shift Tm. hit rate 25% among 1,500. AID 540329. shares compounds with Scp-1 inhibitor;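 active means substances whose mean melting-temperature shift, as a percentage of the reference inhibitor's shift, reaches about 5.3%, limit read from the data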;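 further: 0% = Tm of DMSO wells and 100% = Tm with sodium orthovanadate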
Beacon interf DR = shows spectral interference in the DNMT1 beacon assay; IC50, µM; 200 tested, under 10 active; shares compounds with DNMT1 inh; molecular beacon fluorescence, spectral interference counter-screen; call rule not given here
DNMT1 confirm = DNMT1 inhibition confirmation, single concentration; shares compounds with DNMT1 inh; DNMT1 molecular beacon HinP1I cleavage, fluorescence; inhibition, % at 10 µM; hit rate 8% among 2,300;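 active means average inhibition of at least 30% in the single-concentration confirmation test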
DNMT1 interf = beacon fluorescence artifact counter-screen; shares compounds with DNMT1 inh; DNMT1 molecular beacon spectral interference counterscreen, fluorescence 485/520; activation (fluorescence interference), % at 10 µM; hit rate 1% among 2,300; AID 602387;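 active means activation of at least 30% at 10 µM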;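 further: DNMT1 catalytic domain with a HinP1I cleavage step and a FAM/dabcyl DNA beacon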
Starred values were filed as active, the others as inactive; x = no result given. Most compounds without a hit are left out; they make up all but 2.3% or so of the library.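 How the source made its calls, unless noted: active means inhibition of at least 30% at 20 µM; inactive means the rest.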

SMILES	LMPTP block	NadD block	SUMO1 PPI mod	STEP inh	Scp-1 inhibitor	DNMT1 inh	Scp1 confirm	Scp-1 MG ctr	Scp1 DSF	DNMT1 confirm	DNMT1 interf	others
C=CCn1c(SCC(=O)N2CCOCC2)nc2scc(-c3ccco3)c2c1=O	9	27	21	22	73*	77*	26	-8	x	3	0
CCOc1ccc(CCNC(=O)C2CC(C)=CCC2C(=O)O)cc1OCC (configuration not stated)	-1	-5	56*	19	87*	53*	58*	-14	-19	3	3
Cc1ccc(NS(=O)(=O)c2cc(C(=O)Nc3cccc([N+](=O)[O-])c3)ccc2C)cc1	3	1	-1	1	-7	-12	x	x	x	x	x
O=C(O)C(C(=O)/C=C/c1ccco1)=C1SCCS1	10	7	25	10	55*	96*	63*	-2	3	4	0
CC(C)(O)CN(C(=O)c1ccc([N+](=O)[O-])cc1)C1CCCC1	-1	2	-24	1	-3	8	x	x	x	x	x
CC(=O)NCc1ccc(S(=O)(=O)N2CCN(S(=O)(=O)c3ccc4ccccc4c3)CC2)cc1	2	4	1	1	5	41	x	x	x	x	x
Cc1ccccc1Oc1ncnc2oc(-c3ccccc3)cc12	1	-5	-1	2	-6	-1	x	x	x	x	x
O=C(COC(=O)c1cc2c(s1)CCC2)Nc1ccc(F)cc1	12	1	-2	4	68*	66*	74*	-9	3	26	-2	Beacon interf DR=>99
O=C(CCS(=O)(=O)c1ccc(Br)cc1)NC1CCCC1	0	-4	-2	0	75*	56*	62*	-9	-23	3	3
O=C(O)c1ccc(COc2c(F)c(F)c(F)c(F)c2F)o1	-1	-2	0	8	57*	56*	48*	-18	4	-1	0
COCCn1c(C)cc(C(=O)COC(=O)c2cc3c(s2)CCC3)c1C	8	16	6	-2	52*	105*	70*	-10	-22	5	4
O=C(O)c1cccc(S(=O)(=O)Nc2ccc(-c3ccccc3)cc2)c1	-1	-2	6	9	-1	4	x	x	x	x	x
COc1ccc(/C=C/C(=O)NCc2cccnc2)cc1	-2	1	-2	2	-5	-2	x	x	x	x	x
Cc1ccc(NC(=O)COc2coc(CN3CCc4ccccc43)cc2=O)cc1Cl	19	8	6	4	59*	59*	55*	-25	2	1	3
NC(=O)c1ccc(NC(=O)COC(=O)c2cc3c(s2)CCC3)cc1	24	-2	11	35	85*	80*	62*	-16	-12	0	1
COc1cccc(CNC(=O)CCC2CCCN(c3cc(C)nc(N)n3)C2)c1 (configuration not stated)	-1	-4	2	2	-5	-1	x	x	x	x	x
COC(=O)C1(C(=O)OC)C/C=C\CCN(S(=O)(=O)c2ccccc2[N+](=O)[O-])CC1	0	1	-5	x	x	x	x	x	x	x	x
O=C(c1ccc([N+](=O)[O-])cc1)N1CCN(c2ncc(Br)cn2)CC1	-1	-5	-30	0	-1	-1	x	x	x	x	x
Cc1[nH]c2ccccc2c1/C=N\NC(=O)CNc1ccc2c(c1)OCO2	1	9	8	5	-8	-24	x	x	x	x	x
C=CCn1c(COc2ccc(F)cc2)nnc1SCC(=O)NC(=O)NCc1ccco1	15	14	3	4	61*	74*	56*	-10	-16	7	3
c1ccc(-c2ncc(-c3ccn[nH]3)s2)cc1	-1	5	-17	2	-9	-2	x	x	x	x	x
Cc1cc(-c2ccccc2)nc2c(Br)c(C(=O)O)nn12	2	-7	5	13	95*	52*	61*	-19	8.2*	2	5
COc1ccc(S(=O)(=O)N2CCCCC2)cc1NC(=O)c1c(F)cccc1Cl	0	-6	5	-1	-8	-6	x	x	x	x	x
COc1ccc(NC(=O)N(C)C[C@H]2Oc3ccc(NS(=O)(=O)c4cn(C)cn4)cc3C(=O)N([C@H](C)CO)C[C@@H]2C)cc1	-2	-4	1	-1	4	5	x	x	x	x	x
Cc1nc2sccn2c(=O)c1S(=O)(=O)N1CCN(c2ccccc2F)CC1	-1	2	1	0	x	1	x	x	x	x	x
SMILES	LMPTP block	NadD block	SUMO1 PPI mod	STEP inh	Scp-1 inhibitor	DNMT1 inh	Scp1 confirm	Scp-1 MG ctr	Scp1 DSF	DNMT1 confirm	DNMT1 interf	others
O=C(CCS(=O)(=O)c1ccc(Br)cc1)NCc1cccs1	-1	1	5	1	87*	59*	68*	-10	-13	3	1
O=C(CSc1ccsc1[N+](=O)[O-])Nc1cccc(F)c1	25	0	-4	3	75*	96*	59*	-23	9.1*	10	0
O=C(N/N=C/c1ccco1)C1CC1c1ccccc1 (configuration not stated)	6	2	0	4	60*	92*	48*	-14	-14	21	4
O=C(CCS(=O)(=O)c1ccc(Br)cc1)NCc1ccco1	2	-1	26	35	75*	57*	67*	-15	-4	5	6
Cc1cc(/C=C(\C#N)c2nc3ccccc3[nH]2)c(C)n1C	6	9	-10	-2	-11	3	x	x	x	x	x
O=C(COC(=O)CNS(=O)(=O)c1ccc(Cl)cc1)NC1CCCCC1	-2	-6	7	2	-5	2	x	x	x	x	x
COCCOC(=O)c1[nH]c2c(c1C)C(=O)CC(c1ccccc1)C2 (configuration not stated)	0	5	0	2	-2	0	x	x	x	x	x
O=C(C=C1SCCS1)/C=C/c1ccco1	34	9	2	6	76*	88*	52*	-20	-8	3	-2
